{"source": "paper PMC9073653", "about": "(RSC Advances, 2019)", "key": {"human fibroblasts (HAF)": {"test_system": "human fibroblasts (HAF)", "assay": "SRB cytotoxicity assay, human fibroblasts HAF", "type": "cell-based", "conditions": "Fibroblast, 96 h, read-out: IC50 HAF"}, "LNCaP cells": {"test_system": "LNCaP cells", "assay": "SRB antiproliferative assay, LNCaP", "type": "cell-based", "conditions": "Homo sapiens, read-out: IC50 LNCaP", "procedure,_shortened": "(§1)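 AR-positive human prostate cancer line, tested in vitro for antiproliferative activity by sulforhodamine B (SRB) staining, with IC50 as the read-out.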"}, "22RV1 cells": {"test_system": "22RV1 cells", "assay": "SRB antiproliferative assay, 22RV1", "type": "cell-based", "conditions": "Homo sapiens, 22Rv1, read-out: IC50 22RV1", "procedure,_shortened": "as §1"}, "[1]": {"test_system": "DU145, PC3 and PC3M cell lines", "assay": "SRB antiproliferative assay, CRPC cell lines together", "type": "cell-based, human", "conditions": "across DU145, PC3 and PC3M"}, "DU145 cells [2]": {"test_system": "DU145 cells", "assay": "Cell cycle analysis by PI staining and flow cytometry", "type": "cell-based, human", "conditions": "10 μM, 24 h, control 9.66%"}, "[3]": {"test_system": "PARP and CL.PARP in DU145 cells", "assay": "Western blot of PARP and cleaved PARP", "type": "cell-based, human"}, "DU145 cells [4]": {"test_system": "DU145 cells", "assay": "Transwell migration assay", "type": "cell-based, human", "conditions": "10 μM, 24 h"}, "DU145 cells [5]": {"test_system": "DU145 cells", "assay": "Wound healing migration assay", "type": "cell-based, human", "conditions": "10 μM, 24 h"}, "DU145 cells [6]": {"test_system": "DU145 cells", "assay": "SRB antiproliferative assay, DU145", "type": "cell-based, human", "conditions": "in DU145 cells"}, "PC3 cells": {"test_system": "PC3 cells", "assay": "SRB antiproliferative assay, PC3", "type": "cell-based, human", "conditions": "in PC3 cells"}}, "data": [{"smiles": "C[C@]1([N+](=O)[O-])C(=O)c2ccccc2O[C@@H]1CC(=O)Nc1nccs1", "note": "[Compound 22]", "values": [{"measurement": "IC50", "setting": "human fibroblasts (HAF)", "result": "> 100", "unit": "µM"}]}, {"smiles": "CCCCNC(=O)C[C@H]1Oc2ccccc2C(=O)[C@]1(C)[N+](=O)[O-]", "note": "[Compound 15]", "values": [{"measurement": "IC50", "setting": "human fibroblasts (HAF)", "result": "> 100", "unit": "µM"}]}, {"smiles": "C[C@]1([N+](=O)[O-])C(=O)c2ccccc2O[C@@H]1CC(N)=O", "note": "[Compound 11]", "values": [{"measurement": "IC50", "setting": "human fibroblasts (HAF)", "result": "> 100", "unit": "µM"}]}, {"smiles": "CC[C@]1([N+](=O)[O-])C(=O)c2ccccc2O[C@@H]1CC(=O)NC1CCCCC1", "note": "[Compound 34]", "values": [{"measurement": "IC50", "setting": "human fibroblasts (HAF)", "result": "> 100", "unit": "µM"}]}, {"smiles": "CCCCCCCCNC(=O)C[C@H]1Oc2ccccc2C(=O)[C@]1(C)[N+](=O)[O-]", "note": "[Compound 17]", "values": [{"measurement": "IC50", "setting": "human fibroblasts (HAF)", "result": "> 100", "unit": "µM"}]}, {"smiles": "C[C@]1([N+](=O)[O-])C(=O)c2ccccc2O[C@@H]1CC(=O)NNc1nc2ccccc2s1", "note": "[Compound 26]", "values": [{"measurement": "IC50", "setting": "human fibroblasts (HAF)", "result": "> 100", "unit": "µM"}]}, {"smiles": "CN(C(=O)C[C@H]1Oc2ccccc2C(=O)[C@]1(C)[N+](=O)[O-])C1CCCCC1", "note": "[Compound 27]", "values": [{"measurement": "IC50", "setting": "human fibroblasts (HAF)", "result": "> 100", "unit": "µM"}]}, {"smiles": "C[C@]1([N+](=O)[O-])C(=O)c2ccccc2O[C@@H]1CC(=O)NCC1CCCCC1", "note": "[Compound 31]", "values": [{"measurement": "IC50", "setting": "human fibroblasts (HAF)", "result": "> 100", "unit": "µM"}]}, {"smiles": "C[C@]1([N+](=O)[O-])C(=O)c2ccccc2O[C@@H]1CC(=O)Nc1ccc2[nH]ccc2c1", "note": "[Compound 24]", "values": [{"measurement": "IC50", "setting": "human fibroblasts (HAF)", "result": "> 100", "unit": "µM"}]}, {"smiles": "C[C@]1([N+](=O)[O-])C(=O)c2ccccc2O[C@@H]1CC(=O)NC1CCCC1", "note": "[Compound 29]", "values": [{"measurement": "IC50", "setting": "human fibroblasts (HAF)", "result": "> 100", "unit": "µM"}]}, {"smiles": "C#CCNC(=O)C[C@H]1Oc2ccccc2C(=O)[C@]1(C)[N+](=O)[O-]", "note": "[Compound 14]", "values": [{"measurement": "IC50", "setting": "human fibroblasts (HAF)", "result": "> 100", "unit": "µM"}]}, {"smiles": "C[C@]1([N+](=O)[O-])C(=O)c2cccc(F)c2O[C@@H]1CC(=O)NC12CC3CC(CC(C3)C1)C2", "note": "[Compound 43]", "values": [{"measurement": "IC50", "setting": "human fibroblasts (HAF)", "result": "> 100", "unit": "µM"}]}, {"smiles": "CC12CC3CC(C)(C1)CC(NC(=O)C[C@H]1Oc4ccccc4C(=O)[C@]1(C)[N+](=O)[O-])(C3)C2", "note": "[Compound 32]", "values": [{"measurement": "IC50", "setting": "human fibroblasts (HAF)", "result": "> 100", "unit": "µM"}]}, {"smiles": "C[C@]1([N+](=O)[O-])C(=O)c2ccccc2O[C@@H]1CC(=O)NC1CCCCC1", "note": "[Compound 18]", "values": [{"measurement": "IC50", "setting": "human fibroblasts (HAF)", "result": "> 100", "unit": "µM"}]}, {"smiles": "CN(C)C(=O)C[C@H]1Oc2ccccc2C(=O)[C@]1(C)[N+](=O)[O-]", "note": "[Compound 28]", "values": [{"measurement": "IC50", "setting": "human fibroblasts (HAF)", "result": "> 100", "unit": "µM"}]}, {"smiles": "C[C@]1([N+](=O)[O-])C(=O)c2ccc(F)cc2O[C@@H]1CC(=O)NC12CC3CC(CC(C3)C1)C2", "note": "[Compound 42]", "values": [{"measurement": "IC50", "setting": "human fibroblasts (HAF)", "result": "> 100", "unit": "µM"}]}, {"smiles": "C[C@]1([N+](=O)[O-])C(=O)c2cc(C(F)(F)F)ccc2O[C@@H]1CC(=O)NC12CC3CC(CC(C3)C1)C2", "note": "[Compound 35]", "values": [{"measurement": "IC50", "setting": "human fibroblasts (HAF)", "result": "> 100", "unit": "µM"}]}, {"smiles": "CC[C@]1([N+](=O)[O-])C(=O)c2ccccc2O[C@@H]1CC(=O)NC12CC3CC(CC(C3)C1)C2", "note": "[Compound 33]", "values": [{"measurement": "IC50", "setting": "human fibroblasts (HAF)", "result": "> 100", "unit": "µM"}]}, {"smiles": "C[C@]1([N+](=O)[O-])C(=O)c2cc(Cl)ccc2O[C@@H]1CC(=O)NC12CC3CC(CC(C3)C1)C2", "note": "[Compound 37]", "values": [{"measurement": "IC50", "setting": "human fibroblasts (HAF)", "result": "> 100", "unit": "µM"}]}, {"smiles": "C[C@]1([N+](=O)[O-])C(=O)c2c(F)cccc2O[C@@H]1CC(=O)NC12CC3CC(CC(C3)C1)C2", "note": "[Compound 41]", "values": [{"measurement": "IC50", "setting": "human fibroblasts (HAF)", "result": "> 100", "unit": "µM"}]}, {"smiles": "C[C@]1([N+](=O)[O-])C(=O)c2ccccc2O[C@@H]1CC(=O)NCc1ccccc1", "note": "[Compound 21]", "values": [{"measurement": "IC50", "setting": "human fibroblasts (HAF)", "result": "> 100", "unit": "µM"}]}, {"smiles": "C[C@]1([N+](=O)[O-])C(=O)c2ccccc2O[C@@H]1CC(=O)Nc1ncccn1", "note": "[Compound 23]", "values": [{"measurement": "IC50", "setting": "human fibroblasts (HAF)", "result": "> 100", "unit": "µM"}]}, {"smiles": "CNC(=O)C[C@H]1Oc2ccccc2C(=O)[C@]1(C)[N+](=O)[O-]", "note": "[Compound 12]", "values": [{"measurement": "IC50", "setting": "human fibroblasts (HAF)", "result": "> 100", "unit": "µM"}]}, {"smiles": "CC(C)(C)NC(=O)C[C@H]1Oc2ccccc2C(=O)[C@]1(C)[N+](=O)[O-]", "note": "[Compound 16]", "values": [{"measurement": "IC50", "setting": "human fibroblasts (HAF)", "result": "> 100", "unit": "µM"}]}, {"smiles": "CC(=O)O[C@@]12CO[C@@H]1C[C@H](O)[C@@]1(C)C(=O)[C@H](O)C3=C(C)[C@@H](OC(=O)[C@H](O)[C@@H](NC(=O)OC(C)(C)C)c4ccccc4)C[C@@](O)([C@@H](OC(=O)c4ccccc4)[C@H]21)C3(C)C", "note": "[Docetaxel, reference compound]", "values": [{"measurement": "IC50", "setting": "human fibroblasts (HAF)", "result": "0.157 ± 0.031", "unit": "µM"}]}, {"smiles": "CCNC(=O)C[C@H]1Oc2ccccc2C(=O)[C@]1(C)[N+](=O)[O-]", "note": "[Compound 13]", "values": [{"measurement": "IC50", "setting": "human fibroblasts (HAF)", "result": "> 100", "unit": "µM"}]}, {"smiles": "COc1ccc2c(c1)C(=O)[C@](C)([N+](=O)[O-])[C@@H](CC(=O)NC13CC4CC(CC(C4)C1)C3)O2", "note": "[Compound 40]", "values": [{"measurement": "IC50", "setting": "human fibroblasts (HAF)", "result": "> 100", "unit": "µM"}]}, {"smiles": "C#CCOC(=O)C[C@H]1Oc2ccccc2C(=O)[C@]1(C)[N+](=O)[O-]", "note": "[Compound 6]", "values": [{"measurement": "IC50", "setting": "human fibroblasts (HAF)", "result": "> 100", "unit": "µM"}]}, {"smiles": "C[C@]1([N+](=O)[O-])C(=O)c2cc(F)ccc2O[C@@H]1CC(=O)NC12CC3CC(CC(C3)C1)C2", "note": "[Compound 36]", "values": [{"measurement": "IC50", "setting": "human fibroblasts (HAF)", "result": "> 100", "unit": "µM"}, {"measurement": "IC50", "setting": "LNCaP cells", "result": 4.4, "unit": "µM"}, {"measurement": "IC50", "setting": "22RV1 cells", "result": 7.43, "unit": "µM"}, {"measurement": "times more potent than the positive compound cisplatin", "setting": "[1]", "result": "2.3–19.4 times"}, {"measurement": "percentage of G2/M phase cells", "setting": "DU145 cells [2]", "result": 0, "unit": "%"}, {"measurement": "expression of PARP and CL.PARP", "setting": "[3]", "result": "promote the PARP to CL. PARP"}, {"measurement": "migration rate in comparison with control", "setting": "DU145 cells [4]", "result": 23.94, "unit": "%"}, {"measurement": "cell migration ability, wound healing", "setting": "DU145 cells [5]", "result": "notably inhibited"}]}, {"smiles": "C[C@]1([N+](=O)[O-])C(=O)c2ccccc2O[C@@H]1CC(=O)NC12CC3CC(CC(C3)C1)C2", "note": "[Compound 19]", "values": [{"measurement": "more potent antiproliferative activity than cisplatin", "setting": "DU145 cells [6]", "result": 1.6, "unit": "fold"}, {"measurement": "more potent antiproliferative activity than cisplatin", "setting": "PC3 cells", "result": 5.9, "unit": "fold"}, {"measurement": "IC50", "setting": "human fibroblasts (HAF)", "result": "> 100", "unit": "µM"}]}, {"smiles": "C[C@]1(N)C(=O)c2cc(F)ccc2O[C@@H]1CC(=O)NC12CC3CC(CC(C3)C1)C2", "note": "[Compound 44]", "values": [{"measurement": "IC50", "setting": "human fibroblasts (HAF)", "result": "> 100", "unit": "µM"}]}, {"smiles": "C[C@]1([N+](=O)[O-])C(=O)c2ccccc2O[C@@H]1CC(=O)OCc1ccccc1", "note": "[Compound 10]", "values": [{"measurement": "IC50", "setting": "human fibroblasts (HAF)", "result": "> 100", "unit": "µM"}]}, {"smiles": "C[C@]1([N+](=O)[O-])C(=O)c2cc(Br)ccc2O[C@@H]1CC(=O)NC12CC3CC(CC(C3)C1)C2", "note": "[Compound 38]", "values": [{"measurement": "IC50", "setting": "human fibroblasts (HAF)", "result": "3.67 ± 0.56", "unit": "µM"}]}, {"smiles": "C[C@]1([N+](=O)[O-])C(=O)c2ccccc2O[C@@H]1CC(=O)Nc1ccccc1", "note": "[Compound 20]", "values": [{"measurement": "IC50", "setting": "human fibroblasts (HAF)", "result": "> 100", "unit": "µM"}]}]}
